Results taken from ChEMBL document CHEMBL3244213, “Synthesis of angiotensin II antagonists by incorporating alpha-methylalanine or O-methylthreonine residues in angiotension II analogues” (J Med Chem, 1977).
The source made the active and inactive calls. No cut-off for these calls is given here. Non-standard residues stand in square brackets, D forms with d. Residues, ends and D or L forms follow the SMILES beside them. Sar = CNCC(=O)O

Tests used:
[1] = Retardation factor of the compound using n-BuOH-pyridine-water at ratio of 65:35:35 as solvent system by thin layer chromatography; assay type: physicochemical; settings: buffer
[2] = Retardation factor of the compound using n-BuOH-AcOH-water-pyridine at ratio of 30:6:24:20 as solvent system by thin layer chromatography; assay type: physicochemical; settings: buffer
[3] = Retardation factor of the compound using n-BuOH-AcOH-water at ratio of 4:1:5 as solvent system by thin layer chromatography; assay type: physicochemical; settings: buffer
[4] = Competitive antagonist at angiotensin 2 receptor in rabbit aorta assessed as rightward shift in angiotensin-2 dose response curve for myotropic activity; assay type: tissue-based, Oryctolagus cuniculus
Oryctolagus cuniculus [5] = species on record: Oryctolagus cuniculus; assay: Antagonist at angiotensin 2 receptor in rabbit aorta assessed as duration of action at 1 uM/L treated for 5 mins after angiotensin-2 challenge
Outline: (§1)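 Spirally cut rabbit aortic strips challenged with a standard 10^-9 M/L angiotensin II dose, then incubated with 10^-6 M/L analogue for 5 min; analogue washed out of the bath and angiotensin II response retested at 5, 30, 60, 120 and 180 min.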

Rattus norvegicus [6] = assay: In vivo agonist activity at angiotensin 2 receptor in ganglion-blocked vagotomized rat assessed as rise in blood pressure at 125 ng/kg/min compound infused for 3 mins; assay type: functional
Rattus norvegicus [7] = assay: In vivo non-competitive antagonist activity at angiotensin 2 receptor in ganglion-blocked vagotomized rat assessed as angiotensin-2 dose ratio at 125 ng/kg/min administered as an infusion; assay type: functional
Outline: (§2)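 Vagotomized, ganglion-blocked rats infused with analogue at 125 or 250 ng/kg/min; antagonism of angiotensin II pressor response expressed as dose ratio.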

Rattus norvegicus [8] = assay: In vivo agonist activity at angiotensin 2 receptor in ganglion-blocked vagotomized rat assessed as rise in blood pressure at 125 ng/kg/min compound infused for 10 mins; assay type: functional
Rattus norvegicus [9] = assay: In vivo agonist activity at angiotensin 2 receptor in ganglion-blocked vagotomized rat assessed as pressor activity administered as single bolus dose relative to angiotensin-2; assay type: functional
Outline: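 Vagotomized, ganglion-blocked rats; analogue given as a single injection and pressor response expressed as percent of angiotensin II ([Asp1,Ile5]angiotensin II = 100).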

Oryctolagus cuniculus [10] = species on record: Oryctolagus cuniculus; assay: Agonist activity at angiotensin 2 receptor in rabbit aorta assessed as myotropic activity up to 1 uM/L relative to angiotensin-2; assay type: tissue-based
Outline: (§3)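 Spirally cut isolated rabbit aortic strips; contractile (myotropic) activity of each analogue tested up to a maximum dose level of 10^-6 M/L.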

Rattus norvegicus [11] = assay: In vivo agonist activity at angiotensin 2 receptor in ganglion-blocked vagotomized rat assessed as rise in blood pressure at 125 ng/kg/min compound infused for 30 mins; assay type: functional
Outline: (§4)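 Vagotomized, ganglion-blocked rats given analogue by infusion (standard rate 250 ng/kg/min, some at 125 ng/kg/min); initial blood pressure rise recorded in mmHg over the 30-min infusion period.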

Oryctolagus cuniculus [12] = species on record: Oryctolagus cuniculus; assay: Non-competitive antagonist at angiotensin 2 receptor in rabbit aorta assessed as inhibition of angiotensin-2 induced myotropic activity at > 1 uM/L; assay type: tissue-based
Oryctolagus cuniculus [13] = species on record: Oryctolagus cuniculus; assay: Reversal antagonistic activity at angiotensin 2 receptor in rabbit aorta assessed as inhibition of angiotensin-2 induced myotropic activity at 1 uM/L measured at 1 hr following drug wash-out; assay type: tissue-based; outline: as §1
[14] = Retardation factor of the compound using n-BuOH-pyridine-water at ratio of 10:2:5 as solvent system by thin layer chromatography; assay type: physicochemical; settings: buffer
Rattus norvegicus [15] = assay: In vivo agonist activity at angiotensin 2 receptor in ganglion-blocked vagotomized rat assessed as rise in blood pressure at 250 ng/kg/min compound infused for 10 mins; assay type: functional
Rattus norvegicus [16] = assay: In vivo agonist activity at angiotensin 2 receptor in ganglion-blocked vagotomized rat assessed as rise in blood pressure at 250 ng/kg/min compound infused for 3 mins; assay type: functional
[17] = Retardation factor of the compound using n-BuOH-pyridine-water at ratio of 65:35:65 as solvent system by thin layer chromatography; assay type: physicochemical; settings: buffer
[18] = Retardation factor of the compound using n-PrOH-water at ratio of 2:1 as solvent system by thin layer chromatography; assay type: physicochemical; settings: buffer
Rattus norvegicus [19] = assay: In vivo agonist activity at angiotensin 2 receptor in ganglion-blocked vagotomized rat assessed as rise in blood pressure at 250 ng/kg/min compound infused for 30 mins; assay type: functional; outline: as §4
Rattus norvegicus [20] = assay: In vivo non-competitive antagonist activity at angiotensin 2 receptor in ganglion-blocked vagotomized rat assessed as angiotensin-2 dose ratio at 250 ng/kg/min administered as an infusion; assay type: functional; outline: as §2
Oryctolagus cuniculus [21] = species on record: Oryctolagus cuniculus; assay: Agonist activity at angiotensin 2 receptor in rabbit aorta assessed as myotropic activity relative to angiotensin-2; assay type: tissue-based; outline: as §3
Felis catus [22] = species on record: Felis catus; assay: Agonist activity at angiotensin 2 receptor in cat adrenal medulla assessed as secretory activity relative to angiotensin-2; assay type: tissue-based
Felis catus [23] = species on record: Felis catus; assay: Agonist activity at angiotensin 2 receptor in cat adrenal cortex assessed as secretory activity relative to angiotensin-2; assay type: tissue-based
[24] = Retardation factor of the compound using n-BuOH-AcOEt-AcOH-water at ratio of 1:1:1:1 as solvent system by thin layer chromatography; assay type: physicochemical; settings: buffer
[25] = Retardation factor of the compound using n-BuOH-AcOH-water at ratio of 4:1:1 as solvent system by thin layer chromatography; assay type: physicochemical; settings: buffer

SMILES | Rf [1] | Rf [2] | Rf [3] | TIME (Oryctolagus cuniculus [5]) | Rf [14] | Rf [17] | pA2 [4] | Activity (Rattus norvegicus [6]) | Ratio (Rattus norvegicus [7]) | Activity (Rattus norvegicus [9]) | Activity (Oryctolagus cuniculus [10]) | Activity (Rattus norvegicus [11]) | inhibition (Oryctolagus cuniculus [12]) | Activity (Rattus norvegicus [15]) | Activity (Rattus norvegicus [16]) | Activity (Rattus norvegicus [19]) | Ratio (Rattus norvegicus [20]) | other results
CNCC(=O)N[C@@H](CCCNC(=N)N)C(=O)N[C@H](C(=O)N[C@@H](Cc1ccc(O)cc1)C(=O)N[C@H](C(=O)N[C@@H](Cc1cnc[nH]1)C(=O)N1CCC[C@H]1C(=O)N[C@H](C(=O)O)[C@@H](C)OC)[C@@H](C)OC)C(C)C | 0.18 | 0.47 | 0.28 | 2 h | – | – | 9.5 | 8.33 mmHg | 32.73 | 0.46% | 0% | 14.5 mmHg | Active | – | – | – | – | Activity (Rattus norvegicus [8]): 13 mmHg
CC[C@H](C)[C@H](NC(=O)[C@H](Cc1ccc(O)cc1)NC(=O)[C@@H](NC(=O)[C@H](CCCNC(=N)N)NC(=O)C(C)(C)N)C(C)C)C(=O)N[C@@H](Cc1cnc[nH]1)C(=O)N1CCC[C@H]1C(=O)NC(C)(C)C(=O)O | 0.41 | 0.64 | 0.47 | 1 h | 0.26 | 0.43 | 7.22 | – | – | 0.24% | 0% | – | Active | 8.5 mmHg | 5.16 mmHg | 14.33 mmHg | 3.4 | inhibition (Oryctolagus cuniculus [13]): Active; Rf [18]: 0.83
CC[C@H](C)[C@H](NC(=O)[C@H](Cc1ccc(O)cc1)NC(=O)[C@@H](NC(=O)[C@H](CCCNC(=N)N)NC(=O)CNC)C(C)C)C(=O)N[C@@H](Cc1cnc[nH]1)C(=O)N1CCC[C@H]1C(=O)N[C@H](C(=O)O)[C@@H](C)OC | – | – | – | 2 h | – | – | 8.76 | 5.25 mmHg | 11.65 | 0.48% | 0.5% | 8.75 mmHg | Active | 15.88 mmHg | 13.82 mmHg | 15.06 mmHg | 62.52 | –
CC[C@H](C)[C@H](NC(=O)[C@@H]1CCCN1C(=O)[C@H](Cc1c[nH]cn1)NC(=O)[C@@H](NC(=O)[C@H](Cc1ccc(O)cc1)NC(=O)[C@@H](NC(=O)[C@H](CCCN=C(N)N)NC(=O)CNC)C(C)C)[C@@H](C)OC)C(=O)O (H-[Sar]RVYT(Me)HPI-OH) | 0.25 | – | 0.35 | 2 h | 0.08 | 0.25 | 9.5 | 11 mmHg | 24.15 | 1.01% | 0.1% | 19.8 mmHg | Active | 18.83 mmHg | 19 mmHg | 18.5 mmHg | 50 | Activity (Rattus norvegicus [8]): 16.82 mmHg
CC[C@H](C)[C@H](NC(=O)[C@H](Cc1ccc(O)cc1)NC(=O)[C@@H](NC(=O)CN(C)C(=O)CNC)C(C)C)C(=O)N[C@@H](Cc1c[nH]cn1)C(=O)N1CCC[C@H]1C(=O)N[C@H](C(=O)O)[C@@H](C)O (H-[Sar][Sar]VYIHPT-OH) | 0.43 | 0.63 | 0.46 | 3 h | 0.24 | – | 8.78 | – | – | 0% | 0% | – | Active | 7 mmHg | 3.16 mmHg | 11.66 mmHg | 1.93 | Rf [18]: 0.76; Rf [24]: 0.75
CC[C@H](C)[C@H](NC(=O)[C@H](Cc1ccc(O)cc1)NC(=O)[C@@H](NC(=O)[C@H](CCCNC(=N)N)NC(=O)CNC)C(C)C)C(=O)N[C@@H](Cc1cnc[nH]1)C(=O)N1CCC[C@H]1C(=O)NC(C)(C)C(=O)O | 0.26 | 0.62 | 0.46 | 2 h | – | 0.22 | 8.7 | – | – | 0.52% | 0% | – | Active | 13.16 mmHg | 11 mmHg | 16.6 mmHg | 19.76 | Rf [25]: 0.5

Second part, led by results:

Rf [1] | Rf [2] | Rf [3] | TIME (Oryctolagus cuniculus [5]) | Rf [14] | Rf [17] | SMILES | pA2 [4] | Activity (Rattus norvegicus [6]) | Ratio (Rattus norvegicus [7]) | Activity (Rattus norvegicus [9]) | Activity (Oryctolagus cuniculus [10]) | Activity (Rattus norvegicus [11]) | inhibition (Oryctolagus cuniculus [12]) | Activity (Rattus norvegicus [15]) | Activity (Rattus norvegicus [16]) | Activity (Rattus norvegicus [19]) | Ratio (Rattus norvegicus [20]) | other results
– | – | – | 2 h | – | – | CC[C@H](C)[C@H](NC(=O)[C@@H]1CCCN1C(=O)[C@H](Cc1c[nH]cn1)NC(=O)[C@@H](NC(=O)[C@H](Cc1ccc(O)cc1)NC(=O)[C@@H](NC(=O)[C@H](CCCN=C(N)N)NC(=O)CNC)C(C)C)[C@@H](C)CC)C(=O)O | 9.17 | – | – | 1% | 1% | – | Active | 18.27 mmHg | 17.81 mmHg | 14.81 mmHg | 27.79 | –
– | – | – | 2 h | – | – | CC[C@H](C)[C@H](NC(=O)[C@H](Cc1ccc(O)cc1)NC(=O)[C@@H](NC(=O)[C@H](CCCN=C(N)N)NC(=O)CNC)C(C)C)C(=O)N[C@@H](Cc1c[nH]cn1)C(=O)N1CCC[C@H]1C(=O)N[C@H](C(=O)O)[C@@H](C)O (H-[Sar]RVYIHPT-OH) | 8.79 | – | – | 0.6% | 0.5% | – | Active | 9.66 mmHg | 9.46 mmHg | 9.2 mmHg | 26.91 | Activity (Oryctolagus cuniculus [21]): 0.5%; Activity (Felis catus [22]): 0.1%; Activity (Felis catus [23]): 1%
– | – | – | 2 h | – | – | CC[C@H](C)[C@H](NC(=O)[C@H](Cc1ccc(O)cc1)NC(=O)[C@@H](NC(=O)[C@H](CCCN=C(N)N)NC(=O)CNC)C(C)C)C(=O)N[C@@H](Cc1c[nH]cn1)C(=O)N1CCC[C@H]1C(=O)N[C@@H](C)C(=O)O | 8.61 | – | – | – | 0.5% | – | Active | 16.88 mmHg | 15.11 mmHg | 17.44 mmHg | 7.92 | –
